For orientation: inhibition means the percentage by which the read-out fell short of the control. A word on the ED50: it is the dose that gives a 50% effect, or the effect in half of the subjects.

In series [1] the test system is Canis familiaris. Kind of series: Toxicity in Beagle dog assessed as increase in methemoglobin level at 6.4 mg/kg/day, po between 7 to 11 days. As to conditions: in vivo. On the set-up: route oral. It counts as organism-based, Canis lupus familiaris. In short, it runs like this: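 Beagle dogs, 8-9 months old, given drug as bulk powder in gelatin capsules orally on days 1-4, at 0.0116 mmol/kg/day as base. Daily clinical observation. Methemoglobin measured by co-oximetry from jugular or cephalic blood, predose on days 1, 2 and 4, then through day 29.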

In series [2] the test system is Leishmania donovani. Put plainly: Antileishmanial activity against Leishmania donovani HU3 infected in mouse assessed as inhibition of parasite burden at 45 mg/kg/day, sc for 5 days administered 7 days post-infection measured 14 days post-infection. Format: functional, organism-based. The method, boiled down:
(§1)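 Mice infected intravenously with 1 × 10^7 L. donovani (MHOM/ET/67/HU3) amastigotes. Starting 7 days post-infection, sodium stibogluconate was given subcutaneously once daily for 5 days, with doses expressed as SbV. Mice were killed 14 days post-infection. Parasite burdens were counted on liver impression smears and compared with an untreated control group. ED50 was obtained by linear regression.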

Series [3] has as its system Leishmania donovani. Put plainly: Antileishmanial activity against Leishmania donovani HU3 infected in mouse assessed as inhibition of parasite burden at 15 mg/kg/day, sc for 5 days administered 7 days post-infection measured 14 days post-infection. It counts as functional, organism-based. In short, it runs like this: as §1
Series [4] has as its system Leishmania donovani. Put plainly: Antileishmanial activity against Leishmania donovani HU3 infected in mouse assessed as inhibition of parasite burden at 5 mg/kg/day, sc for 5 days administered 7 days post-infection measured 14 days post-infection. Format: functional, organism-based. In short, it runs like this: as §1
Series [5] has as its system Leishmania donovani. Kind of series: Antileishmanial activity against Leishmania donovani HU3 infected in mouse assessed as inhibition of parasite burden administered subcutaneously once daily for 5 days after 7 days post-infection measured 14 days post-infection. It counts as functional, organism-based. In short, it runs like this:
as §1

Series [6] concerns Leishmania donovani. Kind of series: Antileishmanial activity against Leishmania donovani HU3 infected in mouse. It counts as functional. The method, boiled down: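 L. donovani HU3 amastigotes, 1 × 10^7 given IV to mice. From day 7 post-infection, dosed orally once daily for 5 days in 0.25% methylcellulose-10% ethanol; reference stibogluconate given SC. Mice killed at day 14 post-infection. Parasite burden counted on liver impression smears against untreated controls. ED50 from linear regression, with 95% confidence limits.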

On to `COc1cc(C)c2c(Oc3cccc(C(F)(F)F)c3)c(OC)cc(NC(C)CCCN)c2n1` (stereo not drawn) [TAFENOQUINE], for which the Activity entry in series [1] is listed as “Toxic”.
Sodium stibogluconate: the inhibition in series [2] amounted to 99.3%; in series [3], 59.4%; in series [4], 13.8%. The median effective dose (ED50) in series [5] came to 27.7 mg/kg. The ED90 in series [5] was more than 45 mg/kg.
Regarding `CCN(CC)CCCCCCNc1cc(OC)cc2c(C)ccnc12` [SITAMAQUINE], in series [6], the ED90 was 4.14 mg/kg. The compound further came in with an ED50 in series [6] (Leishmania donovani, HU3) of 1.55 mg/kg.

The values above are taken from ChEMBL document CHEMBL1649109, “Antiparasitic activities and toxicities of individual enantiomers of the 8-aminoquinoline 8-[(4-amino-1-methylbutyl)amino]-6-methoxy-4-methyl-5-[3,4-dichlorophenoxy]quinoline succinate” (Antimicrob Agents Chemother, 2008).
